Assay results as given in ChEMBL document CHEMBL5705886, “GSK1070916, a potent Aurora B/C kinase inhibitor with broad antitumor activity in tissue culture cells and human tumor xenograft models” (Mol Cancer Ther, 2009).
Activity calls are given as the source filed them. No cut-off for these calls is given here.

How the values were obtained:
WiDr = assay: Antiproliferative activity against human WiDr cells assessed as inhibition of cell viability measured for 6 to 7 days by cell titer glo assay; assay type: functional, cell-based
COLO 205 = assay: Antiproliferative activity against human COLO 205 cells assessed as inhibition of cell viability measured for 6 to 7 days by cell titer glo assay; assay type: functional, cell-based
Method in brief: (§1)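 Tumor lines plated in recommended growth media, overnight at 37°C, 5% CO2, then given serial dilutions; a T=0 plate read with CellTiter-Glo at dosing. After 6–7 d of exposure, viability read by CellTiter-Glo luminescence. No-cell wells subtracted, data expressed as % of DMSO control.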

SW1417 = assay: Antiproliferative activity against human SW1417 cells assessed as inhibition of cell viability measured for 6 to 7 days by cell titer glo assay; assay type: functional, cell-based
Method in brief: (§2)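 Cells seeded in recommended growth medium, held overnight at 37°C in 5% CO2, then exposed to serial dilutions of inhibitor for 6–7 d. A time-zero plate was read with CellTiter-Glo at dosing. Luminescent viability read at the end. No-cell wells subtracted as background, data expressed as percent of DMSO control.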

MX1 = assay: Antiproliferative activity against human MX1 cells assessed as inhibition of cell viability measured for 6 to 7 days by cell titer glo assay; assay type: functional, cell-based
Method in brief: (§3)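 Cells seeded in recommended growth medium, incubated overnight at 37°C in 5% CO2, then exposed to serial dilutions of inhibitor for 6–7 d. A parallel plate was read with CellTiter-Glo at compound addition as a T=0 value. The luminescent viability readout had no-cell background subtracted and was expressed as % of DMSO control.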

MDA-MB-231 = assay: Antiproliferative activity against human MDA-MB-231 cells assessed as inhibition of cell viability measured for 6 to 7 days by cell titer glo assay; assay type: functional, cell-based; method in brief: as §3
MCF7 [1] = assay: Antiproliferative activity against human MCF7 cells assessed as inhibition of cell viability measured for 6 to 7 days by cell titer glo assay; assay type: functional, cell-based; method in brief: as §3
HeLa = assay: Antiproliferative activity against human HeLa cells assessed as inhibition of cell viability measured for 6 to 7 days by cell titer glo assay; assay type: functional, cell-based; method in brief: as §3
A498 = assay: Antiproliferative activity against human A498 cells assessed as inhibition of cell viability measured for 6 to 7 days by cell titer glo assay; assay type: functional, cell-based; method in brief: as §1
NCI-H1155 = assay: Antiproliferative activity against human NCI-H1155 cells assessed as inhibition of cell viability measured for 6 to 7 days by cell titer glo assay; assay type: functional, cell-based; method in brief: as §3
[2] = Antiproliferative activity against human HuNS1 cells assessed as inhibition of cell viability measured for 6 to 7 days by cell titer glo assay; assay type: functional, cell-based; method in brief: as §3
CRO-AP2 = assay: Antiproliferative activity against human CRO-AP2 cells assessed as inhibition of cell viability measured for 6 to 7 days by cell titer glo assay; assay type: functional, cell-based; method in brief: as §1
SR = assay: Antiproliferative activity against human SR cells assessed as inhibition of cell viability measured for 6 to 7 days by cell titer glo assay; assay type: functional, cell-based; method in brief: as §2
MC-CAR = assay: Antiproliferative activity against human MC-CAR cells assessed as inhibition of cell viability measured for 6 to 7 days by cell titer glo assay; assay type: functional, cell-based; method in brief: as §3
DOHH-2 = assay: Antiproliferative activity against human DOHH-2 cells assessed as inhibition of cell viability measured for 6 to 7 days by cell titer glo assay; assay type: functional, cell-based; method in brief: as §1
ARH-77 = assay: Antiproliferative activity against human ARH-77 cells assessed as inhibition of cell viability measured for 6 to 7 days by cell titer glo assay; assay type: functional, cell-based; method in brief: as §1
NC-37 = assay: Antiproliferative activity against human NC-37 cells assessed as inhibition of cell viability measured for 6 to 7 days by cell titer glo assay; assay type: functional, cell-based; method in brief: as §3
[3] = Antiproliferative activity against human HS-Sultan cells assessed as inhibition of cell viability measured for 6 to 7 days by cell titer glo assay; assay type: functional, cell-based; method in brief: as §3
[4] = Antiproliferative activity against human Hs 445 cells assessed as inhibition of cell viability measured for 6 to 7 days by cell titer glo assay; assay type: functional, cell-based; method in brief: as §3
SUP-B15 = assay: Antiproliferative activity against human SUP-B15 cells assessed as inhibition of cell viability measured for 6 to 7 days by cell titer glo assay; assay type: functional, cell-based; method in brief: as §2
OCI-AML2 = assay: Antiproliferative activity against human OCI-AML2 cells assessed as inhibition of cell viability measured for 6 to 7 days by cell titer glo assay; assay type: functional, cell-based; method in brief: as §2
ML-2 = assay: Antiproliferative activity against human ML-2 cells assessed as inhibition of cell viability measured for 6 to 7 days by cell titer glo assay; assay type: functional, cell-based; method in brief: as §3
MV4-11 = assay: Antiproliferative activity against human MV4-11 cells assessed as inhibition of cell viability measured for 6 to 7 days by cell titer glo assay; assay type: functional, cell-based; method in brief: as §3
NB-4 = assay: Antiproliferative activity against human NB4 cells assessed as inhibition of cell viability measured for 6 to 7 days by cell titer glo assay; assay type: functional, cell-based; method in brief: as §3
[5] = Antiproliferative activity against human M-07e cells assessed as inhibition of cell viability measured for 6 to 7 days by cell titer glo assay; assay type: functional, cell-based; method in brief: as §3
KG-1 = assay: Antiproliferative activity against human KG-1 cells assessed as inhibition of cell viability measured for 6 to 7 days by cell titer glo assay; assay type: functional, cell-based; method in brief: as §3
HEL 92.1.7 = assay: Antiproliferative activity against human HEL 92.1.7 cells assessed as inhibition of cell viability measured for 6 to 7 days by cell titer glo assay; assay type: functional, cell-based; method in brief: as §1
[6] = Antiproliferative activity against human EM-3 cells assessed as inhibition of cell viability measured for 6 to 7 days by cell titer glo assay; assay type: functional, cell-based; method in brief: as §1
KU812 cell line = assay: Antiproliferative activity against human KU812 cell line assessed as inhibition of cell viability measured for 6 to 7 days by cell titer glo assay; assay type: functional, cell-based; method in brief: as §3
MOLT-4 = assay: Antiproliferative activity against human MOLT-4 cells assessed as inhibition of cell viability measured for 6 to 7 days by cell titer glo assay; assay type: functional, cell-based; method in brief: as §3
Jurkat = assay: Antiproliferative activity against human Jurkat cells assessed as inhibition of cell viability measured for 6 to 7 days by cell titer glo assay; assay type: functional, cell-based; method in brief: as §3
[7] = Antiproliferative activity against human MJ cells assessed as inhibition of cell viability measured for 6 to 7 days by cell titer glo assay; assay type: functional, cell-based; method in brief: as §3
A549 = assay: Induction of mitotic alteration in human A549 cells formation of multipolar spindles at 12 to 330 nmol/L incubated for 24 hrs by immunofluorescent microscopy based analysis; assay type: functional, cell-based; conditions: dose lower […], dose upper 330.0 nmol/L
K562 = assay: Antitumor activity in human K562 cells xenografted in SCID mouse assessed as reduction in tumor growth at 100 mg/kg, ip administered once daily for 5 consecutive days with 2 days off scheduled for 3 cycles measured upto 60 days; assay type: functional, organism-based; conditions: time 60.0 day
MCF7 [8] = assay: Antitumor activity in human MCF7 cells xenografted in SCID mouse assessed as reduction in tumor growth at 50 to 100 mg/kg, ip administered once daily for 5 consecutive days with 2 days off scheduled for 3 cycles measured upto 60 days; assay type: functional, organism-based; conditions: dose 50-100 mg/kg, time <= 60.0 day
[9] = biological target: Aurora kinase B/Inner centromere protein (Homo sapiens, UniProt Q96GD4); assay: Binding affinity to AurB/INCENP (unknown origin) assessed as inhibition constant; assay type: protein-complex assay
Chain of Aurora kinase B/Inner centromere protein (Q96GD4 whole entry): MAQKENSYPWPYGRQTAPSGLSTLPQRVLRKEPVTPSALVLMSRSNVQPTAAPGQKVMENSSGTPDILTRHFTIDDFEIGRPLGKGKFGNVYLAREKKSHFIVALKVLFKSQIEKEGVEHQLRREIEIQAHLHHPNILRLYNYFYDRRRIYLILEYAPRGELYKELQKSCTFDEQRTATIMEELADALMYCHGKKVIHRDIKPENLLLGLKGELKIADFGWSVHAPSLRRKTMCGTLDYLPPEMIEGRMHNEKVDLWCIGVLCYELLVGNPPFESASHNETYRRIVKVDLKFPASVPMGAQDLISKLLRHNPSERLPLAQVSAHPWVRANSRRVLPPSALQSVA
Chain of Aurora kinase B/Inner centromere protein (Q9NQS7 whole entry, further chain): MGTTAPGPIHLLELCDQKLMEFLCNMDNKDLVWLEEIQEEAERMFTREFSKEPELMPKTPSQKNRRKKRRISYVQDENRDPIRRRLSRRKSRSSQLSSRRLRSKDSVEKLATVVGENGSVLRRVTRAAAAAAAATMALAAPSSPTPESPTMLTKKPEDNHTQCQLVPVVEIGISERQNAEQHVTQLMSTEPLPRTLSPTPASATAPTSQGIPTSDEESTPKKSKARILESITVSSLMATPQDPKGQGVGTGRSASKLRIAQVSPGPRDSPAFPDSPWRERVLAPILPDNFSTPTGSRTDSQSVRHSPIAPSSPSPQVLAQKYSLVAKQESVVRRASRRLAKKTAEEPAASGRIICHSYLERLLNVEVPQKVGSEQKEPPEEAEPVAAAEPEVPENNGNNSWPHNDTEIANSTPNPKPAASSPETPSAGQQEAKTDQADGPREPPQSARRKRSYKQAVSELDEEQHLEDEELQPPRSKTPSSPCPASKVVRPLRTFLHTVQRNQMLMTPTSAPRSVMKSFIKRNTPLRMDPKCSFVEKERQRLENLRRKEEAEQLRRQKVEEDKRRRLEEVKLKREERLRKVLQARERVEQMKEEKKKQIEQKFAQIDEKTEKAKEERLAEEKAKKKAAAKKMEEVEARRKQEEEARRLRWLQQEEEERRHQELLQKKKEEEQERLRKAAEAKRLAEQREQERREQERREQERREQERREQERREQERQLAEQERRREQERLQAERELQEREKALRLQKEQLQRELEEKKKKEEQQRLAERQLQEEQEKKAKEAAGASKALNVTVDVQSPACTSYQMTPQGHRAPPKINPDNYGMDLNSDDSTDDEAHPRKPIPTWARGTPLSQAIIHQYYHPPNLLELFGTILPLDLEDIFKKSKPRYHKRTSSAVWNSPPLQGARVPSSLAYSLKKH

HCT-116 = assay: Antitumor activity in human HCT-116 cells xenografted in nude mouse assessed as reduction in tumor growth at 25 to 100 mg/kg, ip administered once daily for 5 consecutive days with 2 days off scheduled for 3 cycles measured upto 60 days; conditions: dose 25-100 mg/kg, time <= 60.0 day

## CCn1cc(-c2ccnc3[nH]c(-c4cccc(CN(C)C)c4)cc23)c(-c2ccc(NC(=O)N(C)C)cc2)n1 [GSK-1070916]
WiDr
  EC50: 3 nM
COLO 205
  EC50: 7 nM
SW1417
  EC50: 19 nM
MX1
  EC50: 8 nM
MDA-MB-231
  EC50: 11 nM
MCF7 [1]
  EC50: 13 nM
HeLa
  EC50: 13 nM
A498
  EC50: 33 nM
NCI-H1155
  EC50: 40 nM
[2]
  EC50: 9 nM
CRO-AP2
  EC50: 3 nM
SR
  EC50: 3 nM
MC-CAR
  EC50: 9 nM
DOHH-2
  EC50: 14 nM
ARH-77
  EC50: 15 nM
NC-37
  EC50: 7 nM
[3]
  EC50: 14 nM
[4]
  EC50: 5 nM
SUP-B15
  EC50: 2 nM
OCI-AML2
  EC50: 4 nM
ML-2
  EC50: 5 nM
MV4-11
  EC50: 7 nM
NB-4
  EC50: 11 nM
[5]
  EC50: 13 nM
KG-1
  EC50: 32 nM
HEL 92.1.7
  EC50: 60 nM
[6]
  EC50: 4 nM
KU812 cell line
  EC50: 8 nM
MOLT-4
  EC50: 3 nM
Jurkat
  EC50: 3 nM
[7]
  EC50: 7 nM
A549
  Activity: Active
K562
  Activity: Active
MCF7 [8]
  Activity: inactive
[9]
  Ki: 0.39 nM
HCT-116
  Activity: Active
